The record followed here is ChEMBL document CHEMBL1153494, “Design, synthesis, enzyme inhibition, and tumor cell growth inhibition of 2-anilinobenzamide derivatives as SIRT1 inhibitors” (Bioorg Med Chem, 2009).

Assay [1] concerns the target T1, NAD-dependent protein deacetylase sirtuin-1 (Homo sapiens, UniProt Q96EB6).
T1 sequence (Q96EB6 whole entry): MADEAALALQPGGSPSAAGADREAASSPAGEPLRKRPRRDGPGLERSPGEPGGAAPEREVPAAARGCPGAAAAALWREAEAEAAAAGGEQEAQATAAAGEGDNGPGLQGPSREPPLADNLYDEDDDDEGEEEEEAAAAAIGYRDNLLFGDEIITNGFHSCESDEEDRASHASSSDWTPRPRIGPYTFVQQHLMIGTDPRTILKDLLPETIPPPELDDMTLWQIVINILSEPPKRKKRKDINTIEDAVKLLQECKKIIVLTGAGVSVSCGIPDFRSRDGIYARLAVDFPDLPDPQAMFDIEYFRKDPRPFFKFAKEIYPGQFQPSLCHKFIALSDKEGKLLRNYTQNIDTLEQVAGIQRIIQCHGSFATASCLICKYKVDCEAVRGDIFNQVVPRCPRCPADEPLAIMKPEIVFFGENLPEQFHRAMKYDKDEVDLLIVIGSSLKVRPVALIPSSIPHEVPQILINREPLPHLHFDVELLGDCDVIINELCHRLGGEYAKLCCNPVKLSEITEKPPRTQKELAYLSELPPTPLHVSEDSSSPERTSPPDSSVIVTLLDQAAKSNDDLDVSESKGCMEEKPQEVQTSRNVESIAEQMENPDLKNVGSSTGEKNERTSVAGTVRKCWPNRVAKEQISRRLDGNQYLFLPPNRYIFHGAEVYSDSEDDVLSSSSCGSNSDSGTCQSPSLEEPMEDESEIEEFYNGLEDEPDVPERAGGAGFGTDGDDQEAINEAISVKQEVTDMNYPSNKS
The assay can be described thus: Inhibition of human recombinant SIRT1 by fluorimetric analysis. An outline of the steps: (§1)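 Recombinant human SIRT1 was incubated at 37 °C with Fluor de Lys-SIRT1 substrate, NAD⁺ and a range of sample concentrations. After 60 min the reaction was stopped with Fluor de Lys Developer II containing nicotinamide. Fluorescence (ex 360 nm / em 460 nm) was read 45 min later, and % inhibition was taken relative to control wells.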

Assay [2] relates to Daudi. The assay can be described thus: Growth inhibition of human Daudi cells at 100 uM after 24 hrs by alamar blue assay. The format is functional. Particulars: 72 h, in the assay text read “after 72 hrs” for “after 24 hrs”. An outline of the steps:
(§2)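 Cells came from ATCC and were grown with penicillin/streptomycin and FBS: HCT116 in McCoy's 5A, Daudi in RPMI. They were seeded at 5000 cells/well; after 24 h, compounds in medium were added at various concentrations for 72 h at 37 °C, 5% CO₂. AlamarBlue was then added for 3 h, fluorescence read (ex 530 / em 590 nm), and % cell growth calculated.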
Background: The colour change of resazurin is a common sign of viable cells or microbes.

For assay [3], the system named is Daudi. The assay can be described thus: Growth inhibition of human Daudi cells after 24 hrs by alamar blue assay. The format is functional. Particulars: 72 h, in the assay text read “after 72 hrs” for “after 24 hrs”. An outline of the steps: as §2
Assay [4] has as its system HCT-116. The assay is described as follows: Growth inhibition of human HCT116 cells after 24 hrs by alamar blue assay. It is filed as functional. Particulars: HCT-116, 72 h, in the assay text read “after 72 hrs” for “after 24 hrs”. An outline of the steps:
as §2

Assay [5] relates to HCT-116. The assay is described as follows: Growth inhibition of human HCT116 cells at 100 uM after 24 hrs by alamar blue assay. Particulars: HCT-116, 72 h, in the assay text read “after 72 hrs” for “after 24 hrs”. The format is functional. The method, boiled down: as §2
Assay [6] addresses T1, NAD-dependent protein deacetylase sirtuin-1. The assay can be described thus: Inhibition of human recombinant SIRT1 at 300 uM by fluorimetric analysis. The method, boiled down:
as §1

Each structure is given as a SMILES string.

In the case of `Cc1cccc(Nc2ccccc2C(N)=O)c1`, the concentration for half-maximal inhibition (IC50) (in general, the concentration that inhibits the measured activity by half) in assay [1] was 68 µM.

Consider `NC(=O)c1ccccc1Nc1cccc(/C=C/C(=O)O)c1`, for which the inhibition at 100 µM in assay [2] and in assay [5] was 0% in each case. For the same molecule, the GI50 in assay [3] and in assay [4] was above 100 µM in each case. Moreover, the IC50 in assay [1] was determined as 58 µM.

With `NC(=O)c1ccccc1Nc1cccc(-c2ccccc2)c1`, the inhibition (in general, the drop in the measured response relative to a control, in per cent) at 100 µM in assay [2] was determined as 108%; in assay [5], 126%. Besides, the GI50 (commonly the concentration that inhibits growth by half) in assay [3] was 26 µM; in assay [4], 43 µM. In addition, in assay [1], the IC50 is 52 µM.

Turning to `COC(=O)/C=C/c1cccc(Nc2ccccc2C(N)=O)c1`, in assay [1], the IC50 is 65 µM.

As to `NC(=O)c1ccccc1Nc1cccc(CCO)c1`, the values for the inhibition at 100 µM in assay [2] and in assay [5] were 6% and 12%, respectively. Moreover, the GI50 in assay [3] and in assay [4] was above 100 µM each time. For the same molecule, the IC50 in assay [1] stood at 72 µM.

Turning to `NC(=O)c1ccccc1Nc1ccccc1` [ANILINOBENZAMIDE], the inhibition at 100 µM in assay [2] worked out at 74%; in assay [5] it was 21%. In addition, the GI50 was 77 µM in assay [3] and above 100 µM in assay [4]. Further, the IC50 in assay [1] turned out to be 56 µM.

Take `NC(=O)c1ccccc1Sc1ccccc1`: in assay [1], the IC50 amounted to 78 µM.

Regarding `NC(=O)c1ccccc1Nc1cccc(Oc2ccccc2)c1`, the values for the inhibition at 100 µM in assay [2] and in assay [5] were 103% and 126%, respectively. Besides, the GI50 in assay [3] stood at 31 µM; in assay [4], 50 µM. Moreover, the IC50 in assay [1] amounted to 58 µM.

Turning to `NC(=O)c1ccccc1Nc1cccc(CO)c1`, the results for the inhibition at 100 µM in assay [2] and in assay [5] were 0% and 4%, respectively. Moreover, the GI50 in assay [3] and in assay [4] was above 100 µM throughout. Moreover, the IC50 in assay [1] was 60 µM.

In the case of `NC(=O)c1ccccc1Nc1ccc(-c2ccccc2)cc1`, the “inhibition (INH)” value in assay [6] came to 36%.

On to `NC(=O)c1ccccc1Nc1cccc(Sc2ccccc2)c1`, for which the IC50 in assay [1] turned out to be 89 µM.
